Published values gathered from unrelated publications.
Each line is one published result; the experiments were not run side by side.
Nectin-4: Nectin-4 (Homo sapiens, UniProt Q96NY8)
PIK3C2B: Phosphatidylinositol 4-phosphate 3-kinase C2 domain-containing subunit beta (PIK3C2B, Homo sapiens, UniProt O00750)
UCK1: UCK1 (Homo sapiens, UniProt Q9HA47)

`Nc1ncnc2c1ncn2[C@@H]1O[C@H](COP(=O)(O)O)[C@@H](O)[C@H]1O` has a Kd of 54000 nM (Adenylosuccinate lyase (ADSL, Homo sapiens, UniProt P30566); binding, ITC).
With `CCCCCC(C)=O` the Kd was about 800 nM (Or85b (Drosophila melanogaster, UniProt Q9VHQ7); binding, MST).
For `CCCC[C@@H]1NC(=O)[C@H](Cc2ccc(O)cc2)NC(=O)[C@@H]2CCCN2C(=O)[C@H](CC(=O)O)NC(=O)[C@H](C)NC(=O)[C@H](Cc2ccccc2)NC(=O)[C@@H]2CSCCC(=O)N3CN(CN(C3)C(=O)CCSC[C@@H](C(=O)N[C@@H](CNC(=O)CCc3cn(CCOCCOCCOCCOCCOCCOCCOCCOCCOCCOCCOCCOCCC(=O)NCCC(=O)N(C)CC(=O)N(C)CC(=O)N(C)CC(=O)N(C)CC(=O)N(C)CC(=O)N(C)CC(=O)N(C)CC(=O)N(C)CC(=O)N(C)CC(=O)N(C)CC(=O)NCCCC[C@@H]4NC(=O)[C@H](Cc5cccc6ccccc56)NC(=O)[C@@H]5CCCN5C(=O)[C@@H](NC(C)=O)CSCCC(=O)N5CN6CN(C5)C(=O)CCSC[C@H](NC4=O)C(=O)N[C@@H](CCSC)C(=O)N[C@@H](CCCCNC(=N)N)C(=O)N[C@@H](CC(=O)O)C(=O)N[C@@H](Cc4c[nH]c5ccccc45)C(=O)N[C@@H](CO)C(=O)N[C@@H]([C@@H](C)O)C(=O)N4CCC[C@H]4C(=O)N4C[C@H](O)C[C@H]4C(=O)N[C@@H](Cc4c[nH]c5ccccc45)C(=O)N[C@H](C(N)=O)CSCCC6=O)nn3)C(N)=O)NC1=O)C(=O)CCSC[C@H](NC(C)=O)C(=O)N[C@@H](CC(C)(C)C)C(=O)N1CCC[C@H]1C(=O)N[C@@H](CCC(=O)O)C(=O)N[C@H](C)C(=O)N1CCC[C@H]1C(=O)N[C@@H](Cc1ccc(O)cc1)C(=O)N2`, the Kd was 2 nM (Nectin-4; binding, SPR).
The Kd of `Cc1cnc(-c2ccc(-c3ccc(NC(=O)Nc4c(F)cc(F)cc4F)cc3F)c3c2C(=O)NC3)[nH]1` is reported as 14 nM (Cytoplasmic tyrosine-protein kinase BMX (BMX, Homo sapiens, UniProt P51813); binding, competition with immobilised ligand).
`O=C(CCCCCCC(=O)Nc1ccc([C@H]2O[C@@H](CSc3nc(-c4ccccc4)c(-c4ccccc4)o3)C[C@@H](c3ccc(CO)cc3)O2)cc1)NO` gave a Kd of over 30200 nM (Histone deacetylase 2 (HDAC2, Homo sapiens, UniProt Q92769); cell-free assay).
For `CCCC[C@@H]1NC(=O)[C@H](Cc2ccc(O)cc2)NC(=O)[C@@H]2CCCN2C(=O)[C@H](CCC(=O)O)NC(=O)[C@H](C)NC(=O)[C@H](Cc2ccccc2)NC(=O)[C@@H]2CSCCC(=O)N3CN(CN(C3)C(=O)CCSC[C@H](NC(C)=O)C(=O)N[C@@H](CC(C)(C)C)C(=O)N3CCC[C@H]3C(=O)N[C@@H](CCC(=O)O)C(=O)N[C@H](CCCCNC(=O)CCc3cn(CCOCCOCCOCCN(CCOCCOCCOCCC(=O)N[C@H]4CSCCC(=O)N5CN6CN(C5)C(=O)CCSC[C@H](NC(=O)[C@@H](CC(=O)O)NC(=O)[C@H](Cc5cccc7ccccc57)NC(=O)[C@@H]5CCCN5C4=O)C(=O)N[C@@H](CCSC)C(=O)N[C@@H](CCCCNC(=N)N)C(=O)N[C@@H](CC(=O)O)C(=O)N[C@@H](Cc4c[nH]c5ccccc45)C(=O)N[C@@H](CO)C(=O)N[C@@H]([C@@H](C)O)C(=O)N4CCC[C@H]4C(=O)N4C[C@H](O)C[C@H]4C(=O)N[C@@H](Cc4c[nH]c5ccccc45)C(=O)N[C@H](C(N)=O)CSCCC6=O)CCOCCOCCOCCn4cc(CCC(=O)NCCCC[C@H]5NC(=O)[C@H](CCC(=O)O)NC(=O)[C@@H]6CCCN6C(=O)[C@H](CC(C)(C)C)NC(=O)[C@@H](NC(C)=O)CSCCC(=O)N6CN7CN(C6)C(=O)CCSC[C@H](NC(=O)[C@H](Cc6ccc(O)cc6)NC(=O)[C@@H]6CCCN6C5=O)C(=O)N[C@@H](Cc5ccccc5)C(=O)N[C@@H](C)C(=O)N[C@@H](CCC(=O)O)C(=O)N5CCC[C@H]5C(=O)N[C@@H](Cc5ccc(O)cc5)C(=O)N[C@@H](CCCC)C(=O)N[C@H](C(N)=O)CSCCC7=O)nn4)nn3)C(=O)N3CCC[C@H]3C(=O)N[C@@H](Cc3ccc(O)cc3)C(=O)N2)C(=O)CCSC[C@@H](C(N)=O)NC1=O`, the Kd was 2.7 nM (Nectin-4; binding, SPR).
`CC(=O)N[C@H](C(=O)N1C[C@H](O)C[C@H]1C(=O)NCc1ccc(-c2scnc2C)cc1)C(C)(C)SCCCCCCNC(=O)C[C@@H]1N=C(c2ccc(Cl)cc2)c2c(sc(C)c2C)-n2c(C)nnc21` has a Kd of 35 nM (Bromodomain-containing protein 3, BD1 (BRD3, Homo sapiens, UniProt Q15059); binding, ITC).
The Kd of `CC#CC(=O)N1CC[C@@H](n2cc(-c3ccc(Oc4c(F)cccc4F)cc3)c3c(N)n[nH]c(=O)c32)C1` is reported as 136 nM (Tyrosine-protein kinase TXK (TXK, Homo sapiens, UniProt P42681); binding, competition with immobilised ligand).
`CCCC[C@@H]1NC(=O)[C@H](Cc2ccc(O)cc2)NC(=O)[C@@H]2CCCN2C(=O)[C@H](CC(=O)O)NC(=O)[C@H](C)NC(=O)[C@H](Cc2ccccc2)NC(=O)[C@@H]2CSCCC(=O)N3CN(CN(C3)C(=O)CCSC[C@@H](C(=O)N[C@@H](C)C(N)=O)NC1=O)C(=O)CCSC[C@H](NC(C)=O)C(=O)N[C@@H](CC(C)(C)C)C(=O)N1CCC[C@H]1C(=O)N[C@@H](CCC(=O)O)C(=O)N[C@H](CCCCNC(=O)CCc1cn(CC(=O)N[C@H]3CSCCC(=O)N4CN5CN(C4)C(=O)CCSC[C@H](NC(=O)[C@@H](CC(=O)O)NC(=O)[C@H](Cc4cccc6ccccc46)NC(=O)[C@@H]4CCCN4C3=O)C(=O)N[C@@H](CCSC)C(=O)N[C@@H](CCCCNC(=N)N)C(=O)N[C@@H](CC(=O)O)C(=O)N[C@@H](Cc3c[nH]c4ccccc34)C(=O)N[C@@H](CO)C(=O)N[C@@H]([C@@H](C)O)C(=O)N3CCC[C@H]3C(=O)N3C[C@H](O)C[C@H]3C(=O)N[C@@H](Cc3c[nH]c4ccccc34)C(=O)N[C@H](C(N)=O)CSCCC5=O)nn1)C(=O)N1CCC[C@H]1C(=O)N[C@@H](Cc1ccc(O)cc1)C(=O)N2` has a Kd of 1 nM (Nectin-4; binding, SPR).
With `CCC(=O)N1CCC(C(=O)NCC(=O)N2CCN(c3nc(-c4cnc(N)nc4C(F)F)nc(N4CCOCC4)n3)CC2)CC1` the Kd was 85 nM (PIK3C2B; binding, competition with immobilised ligand).
`NC(=O)c1ncn([C@@H]2O[C@H](COP(=O)(O)O)[C@@H](O)[C@H]2O)c1N` has a Kd of 122000 nM (Adenylosuccinate lyase (ADSL, Homo sapiens, UniProt P30566, R303C); binding, ITC).
The Kd of `Cc1cc(Nc2cc3ncccc3c(N[C@@H]3C[C@H]4CC[C@@H](C3)N4CCC#N)n2)n[nH]1` is reported as 100 nM (Mitogen-activated protein kinase kinase kinase 3 (MAP3K3, Homo sapiens, UniProt Q99759); binding, competition with immobilised ligand).
The Kd of `C=CC(=O)N1CCC(C(=O)NCC(=O)N2CCN(c3nc(-c4cnc(N)nc4C(F)F)nc(N4CCOCC4)n3)CC2)CC1` is reported as 81 nM (PIK3C2B; binding, competition with immobilised ligand).
The Kd of `[N-]=[N+]=N[C@@H]1[C@H](O)[C@@H](CO)O[C@H]1n1ccc(=O)[nH]c1=O` is reported as 181 nM (UCK1; binding, fluorescence).
With `Cc1nc(NC(=O)N2CCC[C@H]2C(N)=O)sc1-c1ccnc(C(C)(C)C(F)(F)F)c1` the Kd was 315 nM (PIK3C2B; binding, competition with immobilised ligand).
`[N-]=[N+]=N[C@@H]1[C@H](O)[C@@H](CO)O[C@H]1n1ccc(N)nc1=O` gave a Kd of 65.7 nM (UCK1; binding, fluorescence).
With `NC(=O)C1=CN([C@@H]2O[C@H](COP(=O)(O)OP(=O)(O)OC[C@H]3O[C@@H](n4cnc5c(N)ncnc54)[C@H](OP(=O)(O)O)[C@@H]3O)[C@@H](O)[C@H]2O)C=CC1` the Kd was 53000 nM (ZMO1885 (Zymomonas mobilis, UniProt Q5NLA1, D294W/Y343W); binding).
